The values below come from PMC4834512 (Innate Immunity, 2016).

Data set [1] relates to LPS from E. coli. Kind of data set: LPS inactivation by PMB in plasma, LAL test. The following applies: 5 ng/ml LPS from E. coli, fresh human heparinized plasma, 60 min 37℃. It counts as biochemical, Escherichia coli. The gist of the method: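 Fresh human heparinized plasma spiked with E. coli LPS (5 or 0.5 ng/ml) was incubated with test compound at 0, 10, 100, 250, 500 and 1000 ng/ml for 60 min at 37℃ in pyrogen-free glass vials. Endotoxin activity was read by kinetic chromogenic LAL test. ENC50 is the concentration reducing activity by 50% relative to LPS-spiked plasma without test compound.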

For data set [2], the system named is plasma proteins. It counts as in vitro ADME, human. An outline of the steps: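 Fresh citrate-anticoagulated plasma from three donors was spiked with 1 µg/ml test compound. Aliquots were centrifuged (10,000 g, 20 min) through ultrafiltration membranes of 10, 30, 50 or 100 kDa MMCO, and filtrates were stored at −20℃. Drug in filtrates was measured by competitive ELISA (detection limit 1 ng/ml; samples diluted into 0–100 ng/ml range). Total protein was measured by automated analyser. The same filtration was run in 0.9% NaCl to check binding to the filter.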

Data set [3] relates to plasma proteins. The following applies: assumed value from the literature; cited from earlier work.

Values joined by “and” are separate entries in the source; they are usually repeats but may differ in a detail not shown here. Equal values may be shown once.

Turning to Polymyxin B [PMB], the “ENC50 (endotoxin neutralizing concentration)” value in data set [1] is 381 ng/mL and < 400 ng/mL. Besides, in data set [2] (100 kDa MMCO, citrate plasma, 1 µg/ml PMB, ultrafiltration 10,000 g 20 min, ELISA, mean ± SD n = 3), the “PMB % of + control in filtrate” value amounted to 25 ± 13%. In addition, the “PMB-content of filtrates compared with a PMB-solution without plasma” value in data set [2] (membranes with smaller pores than 100 kDa MMCO (10, 30, 50 kDa)) was < 10%. Also, the “Plasma protein binding of PMB” value in data set [3] is given as “up to 90%”.
